Broadly, the IC50 is the concentration at which inhibition is half-maximal. Higher therefore signals weaker potency in that assay.

The text below walks through data of ChEMBL document CHEMBL1671775, “Synthesis, anticancer activity, and iron affinity of the Actinoplanes metabolite 7,8-dihydroxy-1-methylnaphtho[2,3-c]furan-4,9-dione” (Bioorg Med Chem, 2011).

Common to all, as to type: functional, cell-based
The nature of experiment [1]: Cytotoxicity against human MCF7/Topo cells after 72 hrs by MTT assay. The procedure, abridged: (§1)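 Cells were seeded at 5 × 10^4/mL and cultured 24 h, then exposed to compound for 72 h. KB-V1/Vbl cells were grown in DMEM with 10% FCS and MCF-7/Top cells in EMEM with 5% FCS, pyruvate and NaHCO3. MTT was added to a final 0.1% for 2 h. Medium was discarded, and formazan was dissolved in DMSO/SDS/acetic acid. A570 was read against A630 background. IC50 was taken from concentration–response curves versus untreated controls; four independent experiments.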
(In general: Tetrazolium assays rely on reduction of a dye to a coloured formazan, in cell work by metabolically active cells.)

The test system of another experiment is HFF. Nature of the experiment: Cytotoxicity against human HFF after 72 hrs by MTT assay. In a few lines: (§2)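 518A2 cells and foreskin fibroblasts were grown in DMEM with 10% FCS, seeded at 5 × 10^4/mL and cultured 24 h. Cells were then exposed to compound for 72 h. MTT was added to a final 0.05% for 2 h. Medium was discarded, and formazan was dissolved in DMSO/10% SDS/0.6% acetic acid. A570 was read against A630 background. IC50 was taken from concentration–response curves versus untreated controls; four independent experiments.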

Experiment [2] is described as follows: Cytotoxicity against human KB-V1/Vbl cells after 72 hrs by MTT assay. The procedure, abridged:
as §1

The subject of another experiment is HL-60. Nature of the experiment: Cytotoxicity against human HL60 cells after 72 hrs by MTT assay. Conditions: HL-60, 72 h. The procedure, abridged: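 HL-60 cells were grown in RPMI 1640 with 10% FCS at 37 °C and 5% CO2, seeded at 5 × 10^5/mL and cultured 24 h. Cells were then exposed to compound for 72 h. MTT was added to a final 0.05% for 2 h, and formazan was dissolved in DMSO with 10% SDS and 0.6% acetic acid. A570 was read against A630 background. IC50 was taken from concentration–response curves relative to untreated controls; quadruplicate, four independent experiments.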

Another experiment relates to HT-29. As to the kind of experiment: Cytotoxicity against human HT-29 cells after 72 hrs by MTT assay. Conditions: HT-29, 72 h.
A short description of experiment [3]: Cytotoxicity against human 518A2 cells after 72 hrs by MTT assay. Conditions: 518A2, 72 h. The procedure, abridged:
as §2

On to `Cc1occ2c1C(=O)c1c(ccc(O)c1O)C2=O`, for which the IC50 in experiment [1] is above 100 µM; in the experiment on HFF, 69 µM; in experiment [2] it was 86 µM; in the experiment with HL-60, 89 µM; with HT-29, 70 µM; in experiment [3], 84 µM.

For `COc1ccc2c(c1O)C(=O)c1c(coc1C)C2=O`, the IC50 in experiment [1] was 16 µM; in the experiment with HFF, 31 µM; in experiment [2] it was 51 µM; with HL-60, 18 µM; with HT-29, 31 µM; in experiment [3], above 100 µM.

Take `CC1=CC(=O)C(C(C)C)=CC1=O` [THYMOQUINONE]: the IC50 in experiment [1] is 27 µM; in the experiment on HFF, 33 µM; in experiment [2], 32 µM; with HL-60, 28 µM; with HT-29, 47 µM; in experiment [3] it was 28 µM.
